The record followed here is ChEMBL document CHEMBL1125311, “Inhibition of human leukocyte elastase. 4. Selection of a substituted cephalosporin (L-658,758) as a topical aerosol” (J Med Chem, 1992).

Data set [1] concerns the target T1, Neutrophil elastase (Homo sapiens) (UniProt P08246).
T1 sequence (whole entry): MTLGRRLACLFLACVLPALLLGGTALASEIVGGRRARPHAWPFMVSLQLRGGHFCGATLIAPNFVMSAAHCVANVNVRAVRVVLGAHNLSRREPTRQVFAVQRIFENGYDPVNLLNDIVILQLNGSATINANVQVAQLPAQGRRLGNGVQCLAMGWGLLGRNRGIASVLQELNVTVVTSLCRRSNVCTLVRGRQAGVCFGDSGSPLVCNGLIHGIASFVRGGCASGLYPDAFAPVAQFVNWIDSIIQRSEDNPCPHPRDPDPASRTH

For data set [2], the system named is Cricetinae gen. sp. Kind of data set: Compound was evaluated in vivo for inhibition of HLE-induced hemorrhage in hamster lung at 100 microg, 30 min after administration. The data set is classed as functional, Cricetulus griseus. Summed up: (§1)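 Hamster, intratracheal dosing of compound (per animal) 30 min before IT instillation of 50 μg HLE (50 units in Experimental); hemorrhage read 3 h later: lungs lavaged with saline, hemoglobin in lavage measured at 414 nm. Percent inhibition from drug-treated vs vehicle-treated hemorrhage; three animals per dose and time. Titration at 100, 30, 10, 3 μg/animal gives ED50.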

Data set [3] has as its system Cricetinae gen. sp. Nature of the data set: Compound was evaluated in vivo for inhibition of HLE-induced hemorrhage in hamster lung at 100 microg, 30 min after administration prior to HLE. The data set is classed as functional, Cricetulus griseus. Summed up: as §1
The subject of data set [4] is Cricetinae gen. sp. Nature of the data set: Compound was evaluated in vivo for inhibition of HLE-induced hemorrhage in hamster lung at 10microg, 30 min after administration prior to HLE. The data set is classed as functional, Cricetulus griseus. Put shortly:
as §1

The test system of data set [5] is Cricetinae gen. sp. Nature of the data set: Compound was evaluated in vivo for inhibition of HLE-induced hemorrhage in hamster lung at 30microg, 30 min after administration prior to HLE. The data set is classed as functional, Cricetulus griseus. Summed up: as §1
In data set [6] the test system is Cricetinae gen. sp. Nature of the data set: Compound was evaluated in vivo for inhibition of HLE-induced hemorrhage in hamster lung at 100 microg 30 min after administration prior to HLE. The data set is classed as functional, Cricetulus griseus. Summed up: as §1
Data set [7] concerns Cricetinae gen. sp. Nature of the data set: Compound was evaluated in vivo for inhibition of HLE-induced hemorrhage in hamster lung at 200 microg 2 hr after administration prior to HLE. The format is functional, Cricetulus griseus. Summed up:
(§2)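 Hamster duration protocol: 200 μg/animal given intratracheally 60, 120, 180 or 240 min before IT HLE instillation; hemorrhage scored after 3 h as hemoglobin (414 nm) in saline lung lavage, relative to vehicle-treated animals; three animals per point. T50 taken as time at which 50% inhibition is still obtained.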

Data set [8] has as its system Cricetinae gen. sp. Nature of the data set: Compound was evaluated in vivo for inhibition of HLE-induced hemorrhage in hamster lung at 200 microg 1 hr after administration prior to HLE. The data set is classed as functional, Cricetulus griseus. Put shortly: as §2
Data set [9] has as its system Cricetinae gen. sp. Nature of the data set: Compound was evaluated in vivo for inhibition of HLE-induced hemorrhage in hamster lung at 10 ug 30 min after administration prior to HLE. The data set is classed as functional, Cricetulus griseus. Summed up:
as §1

Data set [10] concerns Cricetinae gen. sp. Nature of the data set: Compound was evaluated in vivo for inhibition of HLE-induced hemorrhage in hamster lung at 200 microg 3h after administration prior to HLE. The data set is classed as functional, Cricetulus griseus. Put shortly: as §2
Data set [11] relates to Cricetinae gen. sp. Nature of the data set: Compound was evaluated in vivo for inhibition of HLE-induced hemorrhage in hamster lung at 30 ug 30 min after administration prior to HLE. The data set is classed as functional, Cricetulus griseus. Put shortly: as §1
Data set [12] concerns Cricetinae gen. sp. Nature of the data set: Compound was evaluated in vivo for inhibition of HLE-induced hemorrhage in hamster lung at 200 microg 4 hr after administration prior to HLE. The data set is classed as functional, Cricetulus griseus. Summed up:
as §2

Data set [13] can be described thus: Half-life value of the compound. The format is ADME. Summed up:
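Chemical stability: compound dissolved at 1 mg/mL in 0.5 M MOPS, pH 8.0, held at 25 °C in capped vial; aliquots quenched in 2% aqueous TFA and analysed by reverse-phase HPLC over one to two half-lives. Peak areas fit to first-order decay F(t)=A/2^(t/t1/2) to give t1/2.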

The test system of data set [14] is Cricetinae gen. sp. Nature of the data set: Compound was evaluated in vivo for inhibition of HLE-induced hemorrhage in hamster lung at 200 microg, 3h after administration prior to HLE. The format is functional, Cricetulus griseus. Summed up:
as §2

Data set [15] has as its system Cricetinae gen. sp. Kind of data set: Compound was evaluated in vivo for inhibition of HLE-induced hemorrhage in hamster lung at 200 microg, 2 hr after administration prior to HLE. The data set is classed as functional, Cricetulus griseus. Put shortly: as §2
In data set [16] the test system is Cricetinae gen. sp. Kind of data set: Compound was evaluated in vivo for inhibition of HLE-induced hemorrhage in hamster lung at 200 microg, 1 hr after administration prior to HLE. The data set is classed as functional, Cricetulus griseus. Put shortly:
as §2

The subject of data set [17] is Cricetinae gen. sp. Kind of data set: Compound was evaluated in vivo for inhibition of HLE-induced hemorrhage in hamster lung at 30 microg, 30 min after administration prior to HLE. The format is functional, Cricetulus griseus. Summed up:
as §1

Data set [18] deals with Cricetinae gen. sp. Nature of the data set: Compound was evaluated in vivo for inhibition of HLE-induced hemorrhage in hamster lung at 10 microg, 30 min after administration prior to HLE. The format is functional, Cricetulus griseus. Put shortly:
as §1

In the next data set the target is T2, Neutrophil elastase (Homo sapiens, UniProt P08246).
T2 sequence (P08246 whole entry): T1 sequence (whole entry)
Kind of data set: In vitro inhibitory activity against human leukocyte elastase.

In data set [19] the test system is Cricetinae gen. sp. Kind of data set: Compound was evaluated in vivo for inhibition of HLE-induced hemorrhage in hamster lung at 400 microg, 30 min after administration. The format is functional, Cricetulus griseus.

One may read the Inhibition as the relative decrease from the control value, in per cent. One may read the half-life as how long it takes for the measured level to halve. Higher therefore signals slow loss. A word on the Ki: it is a dissociation constant, usually derived from enzyme kinetics or from competition with a known ligand.

Take `CO[C@H]1C(=O)N2C(C(=O)N(C)Cc3ccc(C(=O)O)cc3)=C(COC(C)=O)CS(=O)(=O)[C@H]12`: the k obs / 1 in data set [1] was 8600 M⁻¹ s⁻¹. Moreover, the Inhibition with Cricetinae gen. sp. [2] was found to be 65%.

Turning to `CO[C@H]1C(=O)N2C(C(=O)N(C)CC(=O)O)=C(COC(=O)NCc3ccccc3)CS(=O)(=O)[C@H]12`, the Inhibition in the data set on Cricetinae gen. sp. [3] came out at 91%; in the data set on Cricetinae gen. sp. [4], 27%; with Cricetinae gen. sp. [5] it was 93%. Also, the k obs / 1 in data set [1] came out at 600 M⁻¹ s⁻¹.

Regarding `CO[C@H]1C(=O)N2C(C(=O)N(C)CCC(=O)O)=C(CSc3nc(=O)c(=O)[nH]n3C)CS(=O)(=O)[C@H]12`, the Inhibition is 96% in the data set with Cricetinae gen. sp. [6]; 87% in the data set on Cricetinae gen. sp. [7]; 95% with Cricetinae gen. sp. [8]; 45% with Cricetinae gen. sp. [9]; 46% in the data set with Cricetinae gen. sp. [10]; 74% in the data set with Cricetinae gen. sp. [11]. For the same compound, in the data set on Cricetinae gen. sp. [12], the Inhibition is -23%. In data set [1], this compound came in with a k obs / 1 of 1000 M⁻¹ s⁻¹.

In [1], `CO[C@H]1C(=O)N2C(C(=O)N(C)CC(=O)O)=C(CSc3nnnn3C)CS(=O)(=O)[C@H]12` showed a k obs / 1 of 600 M⁻¹ s⁻¹.

`CO[C@H]1C(=O)N2C(C(=O)N(C)CC(=O)O)=C(COC(C)=O)C(C)S(=O)(=O)[C@H]12` (stereo not given in full) gave a k obs / 1 in data set [1] of 1400 M⁻¹ s⁻¹. Further, the half-life in data set [13] was 8 h.

For `CC[C@H]1C(=O)N2C(C(=O)N(C)CC(=O)O)=C(COC(=O)c3ccc(C(=O)O)cc3)CS(=O)(=O)[C@H]12`, the Inhibition in the data set with Cricetinae gen. sp. [14] was determined as 57%; with Cricetinae gen. sp. [15], 59%; with Cricetinae gen. sp. [16], 84%. In addition, the k obs / 1 in data set [1] was found to be 100 M⁻¹ s⁻¹.

As to `CO[C@H]1C(=O)N2C(C(=O)N(C)CCC(=O)O)=C(COC(C)=O)CS(=O)(=O)[C@H]12`, the k obs / 1 in data set [1] was 500 M⁻¹ s⁻¹. Besides, the Inhibition in the data set on Cricetinae gen. sp. [7] is given as 39%; in the data set on Cricetinae gen. sp. [8], 80%; with Cricetinae gen. sp. [10] it was -1%; in the data set with Cricetinae gen. sp. [12] it was 33%. This compound also had a half-life in data set [13] of 24 h.

With `CO[C@H]1C(=O)N2C(C(=O)N(C)[C@H](C)C(=O)O)=C(COC(C)=O)CS(=O)(=O)[C@H]12`, the Inhibition in the data set on Cricetinae gen. sp. [3] was 97%; with Cricetinae gen. sp. [17] it was 90%; with Cricetinae gen. sp. [18] it was 29%. For the same compound, the k obs / 1 in data set [1] came out at 900 M⁻¹ s⁻¹.

In data set [1], `CO[C@H]1C(=O)N2C(C(=O)N3CCOCC3)=C(COC(C)=O)CS(=O)(=O)[C@H]12` gave a k obs / 1 of 35200 M⁻¹ s⁻¹. Also, the Inhibition in the data set on Cricetinae gen. sp. [2] is recorded as -21%. In [13], this compound showed a half-life of 13 h.

As for `CO[C@H]1C(=O)N2C(C(=O)N(C)CC(=O)O)=C(CSc3ccccn3)CS(=O)(=O)[C@H]12`, the Inhibition in the data set with Cricetinae gen. sp. [3] was determined as 76%; in the data set on Cricetinae gen. sp. [4] it was 35%; in the data set with Cricetinae gen. sp. [5], 46%. Further, affinity at Neutrophil elastase was put at a Ki of 43 µM.

Regarding `CO[C@H]1C(=O)N2C(C(=O)NC(C)(C)C)=C(COC(C)=O)CS(=O)(=O)[C@H]12`, the k obs / 1 in data set [1] amounted to 2200 M⁻¹ s⁻¹. Moreover, the Inhibition in the data set on Cricetinae gen. sp. [19] is on record as -5%.

On to `CO[C@H]1C(=O)N2C(C(=O)N(C)CC(=O)OC(C)(C)C)=C(CSc3nc(=O)c(=O)[nH]n3C)CS(=O)(=O)[C@H]12`, for which the Inhibition in the data set on Cricetinae gen. sp. [14] stood at 38%; in the data set with Cricetinae gen. sp. [6], 98%; with Cricetinae gen. sp. [15], 84%; with Cricetinae gen. sp. [8] it was 89%; with Cricetinae gen. sp. [9] it was 65%; with Cricetinae gen. sp. [11] it was 94%. In data set [1], this compound showed a k obs / 1 of 19300 M⁻¹ s⁻¹.

For the compound `CO[C@H]1C(=O)N2C(C(=O)N(CC(=O)O)Cc3ccccc3)=C(COC(C)=O)CS(=O)(=O)[C@H]12`, the Inhibition in the data set on Cricetinae gen. sp. [3] amounted to 42%; with Cricetinae gen. sp. [5], 30%. On Neutrophil elastase, this compound yielded a Ki of 6.1 µM.
